{
  "source": "paper PMC7760462",
  "about": "(ACS Central Science, 2020)",
  "key": {"VRE (ATCC51858)": {"test_system": "VRE (ATCC51858)", "assay": "Antimicrobial activity against extracellular bacteria", "assay_type": "cell-based, vancomycin-resistant enterococci", "details": "Enterococcus, 18 h, read-out: extracellular MIC, VRE"}, "RAW 264.7 macrophages": {"test_system": "RAW 264.7 macrophages", "assay": "MTT cell viability assay", "assay_type": "cell-based", "details": "Mus musculus, RAW264.7, 24 h, read-out: IC50, RAW"}, "MRSA (USA100)": {"test_system": "MRSA (USA100)", "assay": "Antimicrobial activity against extracellular bacteria", "assay_type": "cell-based, methicillin-resistant Staphylococcus aureus", "details": "Staphylococcus aureus, MRSA|USA100, 18 h, read-out: extracellular MIC, MRSA"}, "[1]": {"test_system": "kidney of MRSA-infected mice", "assay": "Kidney histology analysis", "assay_type": "in vivo, mice (CD1-IGS)", "details": "72 h after infection (Figure 5e)", "summary_of_the_method": "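Mice were infected with MRSA USA100 (2 × 10^7 CFU) by tail-vein injection at 0 h. They received intraperitoneal PBS, vancomycin (100 mg/kg), test compound (72 mg/kg) or unconjugated polypeptide (50 mg/kg, molar equivalent) at 24 and 36 h. Mice were sacrificed at 72 h, and kidneys were H&E-stained for granulomatous foci, immune-cell infiltration and tubular necrosis.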"}, "S. aureus (ATCC12608)": {"test_system": "S. aureus (ATCC12608)", "assay": "Characterization of cell wall inhibition by SEM", "assay_type": "cell-based, Staphylococcus aureus", "details": "S. aureus treated 12 h at drug/bacteria ratio equivalent to MIC determination", "summary_of_the_method": "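S. aureus ATCC12608 was treated with the test compound, with PBS, free vancomycin and the unconjugated polypeptide as comparators. Cell wall morphology was then examined by scanning electron microscopy.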"}, "[2]": {"test_system": "bacteria exposed to subinhibitory concentrations", "assay": "Resistance test by serial passage", "assay_type": "cell-based"}, "[3]": {"details": "by previous studies; cited from earlier work"}},
  "data": [
    {"compound": "CN[C@H](CC(C)C)C(=O)N[C@H]1C(=O)N[C@@H](CC(N)=O)C(=O)N[C@H]2C(=O)N[C@H]3C(=O)N[C@H](C(=O)N[C@H](C(=O)O)c4cc(O)cc(O)c4-c4cc3ccc4O)[C@H](O)c3ccc(c(Cl)c3)Oc3cc2cc(c3O[C@@H]2O[C@H](CO)[C@@H](O)[C@H](O)[C@H]2O[C@H]2C[C@](C)(N)[C@H](O)[C@H](C)O2)Oc2ccc(cc2Cl)[C@H]1O", "note": "[Van, vancomycin]", "values": [
      {"measurement": "MIC", "setting": "VRE (ATCC51858)", "result": 176, "unit": "µM"},
      {"measurement": "IC50", "setting": "RAW 264.7 macrophages", "result": "> 706", "unit": "µM"},
      {"measurement": "MIC", "setting": "MRSA (USA100)", "result": 0.69, "unit": "µM"},
      {"measurement": "granulomatous foci in kidney (H&E)", "setting": "[1]", "result": "almost no granulomatous foci"},
      {"measurement": "cell wall appearance by SEM", "setting": "S. aureus (ATCC12608)", "result": "damaged bacterial cell wall"},
      {"measurement": "resistance induction, change in MIC", "setting": "[2]; over/after 20 passages at subinhibitory concentration", "result": "tripling"},
      {"measurement": "resistance induction, change in MIC", "setting": "[2]; within 5 passages at subinhibitory concentration", "result": "MIC doubling"},
      {"measurement": "serum Cmax", "setting": "[3]", "result": "~50", "unit": "mg/L"}
    ]}
  ]
}
